Experimental findings from ChEMBL document CHEMBL6083207, “Design, synthesis and biological evaluation of a novel PSMA-PI3K small molecule drug conjugate” (RSC Med Chem, 2024) are described below.

Structures are written as SMILES.

One data set concerns LNCaP. The data set can be described thus: Antiproliferative activity against PSMA-positive human LNCaP cells incubated for 72 hrs by Cell Titer Glo assay. Type of data set: functional, cell-based. The procedure, abridged: (§1)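 Cells grown in RPMI 1640 with 10% FBS, seeded at 3 × 10^3 per well and left overnight, then exposed to a range of compound concentrations for 72 h. Viability read by CellTiter-Glo luminescence after 2 min shaking and 10 min at room temperature. IC50 calculated from the curves; mean of n = 3.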
In general terms: ATP-based viability assays read luminescence as a measure of living cells.

Data set [1] is described as follows: Toxicity in Balb/c athymic nude mouse xenografted with human 22Rv1 cells assessed as body weight change at 10 to 20 mg/kg, ip qd measured for 22 days. Type of data set: organism-based. To be noted: in vivo, 528 h, dose 10-20 mg/kg, time 22 day. The procedure, abridged:
(§2)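 Male Balb/c athymic nude mice, 8–10 weeks old. Tumour cells taken from 22Rv1 donor tumours (grown to 1000 mm3) and implanted at 2 × 10^6 per mouse, subcutaneously in the right flank. Randomized at about 100 mm3. Compound given ip once daily in saline with 1% PEG400; vehicle group received the same. Tumour volume (1/2 × L × W2) and body weight measured twice weekly.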

Data set [2] relates to CWR22R. Description: Induction of cell cycle arrest in human 22Rv1 cells assessed as accumulation at G0/G1 phase incubated for 24 hrs by flow cytometry. The class given is functional, cell-based. To be noted: dose <= 10.0 µM. The procedure, abridged: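 1 × 10^5 22Rv1 cells treated at several concentrations for 24 h, then fixed in ice-cold 70% ethanol. Stained with PI/RNase and analysed by flow cytometry with 488 nm excitation to give the percentage of cells in each cycle phase.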
For orientation: Flow cytometry measures light scatter and fluorescence of single cells or particles in a stream.

Data set [3] has as its system CWR22R. Description: Antitumor activity against human 22Rv1 cells xenografted in Balb/c athymic nude mouse at 20 mg/kg, ip qd measured for 22 days relative to control. The class given is functional. Conditions: 22Rv1, 528 h, time 22 day, read-out: TGI. The procedure, abridged:
as §2
(In xenograft studies the graft and the host belong to different species.)

Data set [4] deals with CWR22R. Description: Antitumor activity against human 22Rv1 cells xenografted in Balb/c athymic nude mouse administered intraperitoneally once daily measured for 22 days. Conditions: dose 10-20 mg/kg, route ip, time 22.0 day. The procedure, abridged:
as §2

Data set [5] concerns 22Rv1. The data set can be described thus: Inhibition of PI3K in human 22Rv1 cells assessed as reduction in phosphorylation of AKT at S473 incubated for 3 hrs by Western blot analysis. Type of data set: cell-based. Conditions: dose <= 10.0 µM. The essentials: (§3)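 22Rv1 cells treated at the stated concentrations for 3 h and lysed in RIPA buffer with protease and phosphatase inhibitors. 25 μg protein separated by SDS-PAGE and blotted to PVDF. Probed overnight at 4 °C for phospho- and total mTOR, AKT (Ser473) and S6RP, with β-actin as loading control. Detected by ECL chemiluminescence.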

Data set [6] deals with Phosphatidylinositol 4,5-bisphosphate 3-kinase catalytic subunit alpha isoform (Homo sapiens, UniProt P42336). The data set can be described thus: Inhibition of PI3Kalpha (unknown origin).
In data set [7] the test system is 22Rv1. The data set can be described thus: Inhibition of PI3K in human 22Rv1 cells assessed as reduction in phosphorylation of mTOR incubated for 3 hrs by Western blot analysis. The class given is cell-based. To be noted: dose <= 10.0 µM. The essentials: as §3
Data set [8] in a line: Selectivity ratio of IC50 for PSMA-negative human PC-3 cells to IC50 for PSMA-positive human LNCaP cells. The class given is functional. The essentials:
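Ratio of PC3 IC50 to LNCaP IC50, both from 72 h CellTiter-Glo viability assays.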

The test system of the next data set is PC-3. The data set can be described thus: Antiproliferative activity against PSMA-negative human PC-3 cells incubated for 72 hrs by Cell Titer Glo assay. Type of data set: functional, cell-based. To be noted: PC-3, 72 h. The procedure, abridged: as §1
For data set [9], the system named is CWR22R. The data set can be described thus: Antiproliferative activity against PSMA-positive human 22Rv1 cells incubated for 72 hrs by Cell Titer Glo assay. The class given is functional, cell-based. To be noted: 22Rv1, 72 h. The essentials: as §1
A short description of data set [10]: Selectivity ratio of IC50 for PSMA-negative human PC3 cells to IC50 for PSMA-positive human 22Rv1 cells.
The test system of data set [11] is 22Rv1. Description: Inhibition of PI3K in human 22Rv1 cells assessed as reduction in phosphorylation of S6RP incubated for 3 hrs by Western blot analysis. Type of data set: cell-based. Conditions: dose <= 10.0 µM. The procedure, abridged: as §3
A short description of data set [12]: Toxicity in Balb/c athymic nude mouse xenografted with human 22Rv1 cells assessed as drug tolerance at 10 to 20 mg/kg, ip qd measured for 22 days. Type of data set: organism-based. To be noted: in vivo, 528 h, dose 10-20 mg/kg, time 22 day. The procedure, abridged:
as §2

Phosphatidylinositol 4,5-bisphosphate 3-kinase catalytic subunit alpha isoform, sequence (P42336 whole entry, canonical isoform): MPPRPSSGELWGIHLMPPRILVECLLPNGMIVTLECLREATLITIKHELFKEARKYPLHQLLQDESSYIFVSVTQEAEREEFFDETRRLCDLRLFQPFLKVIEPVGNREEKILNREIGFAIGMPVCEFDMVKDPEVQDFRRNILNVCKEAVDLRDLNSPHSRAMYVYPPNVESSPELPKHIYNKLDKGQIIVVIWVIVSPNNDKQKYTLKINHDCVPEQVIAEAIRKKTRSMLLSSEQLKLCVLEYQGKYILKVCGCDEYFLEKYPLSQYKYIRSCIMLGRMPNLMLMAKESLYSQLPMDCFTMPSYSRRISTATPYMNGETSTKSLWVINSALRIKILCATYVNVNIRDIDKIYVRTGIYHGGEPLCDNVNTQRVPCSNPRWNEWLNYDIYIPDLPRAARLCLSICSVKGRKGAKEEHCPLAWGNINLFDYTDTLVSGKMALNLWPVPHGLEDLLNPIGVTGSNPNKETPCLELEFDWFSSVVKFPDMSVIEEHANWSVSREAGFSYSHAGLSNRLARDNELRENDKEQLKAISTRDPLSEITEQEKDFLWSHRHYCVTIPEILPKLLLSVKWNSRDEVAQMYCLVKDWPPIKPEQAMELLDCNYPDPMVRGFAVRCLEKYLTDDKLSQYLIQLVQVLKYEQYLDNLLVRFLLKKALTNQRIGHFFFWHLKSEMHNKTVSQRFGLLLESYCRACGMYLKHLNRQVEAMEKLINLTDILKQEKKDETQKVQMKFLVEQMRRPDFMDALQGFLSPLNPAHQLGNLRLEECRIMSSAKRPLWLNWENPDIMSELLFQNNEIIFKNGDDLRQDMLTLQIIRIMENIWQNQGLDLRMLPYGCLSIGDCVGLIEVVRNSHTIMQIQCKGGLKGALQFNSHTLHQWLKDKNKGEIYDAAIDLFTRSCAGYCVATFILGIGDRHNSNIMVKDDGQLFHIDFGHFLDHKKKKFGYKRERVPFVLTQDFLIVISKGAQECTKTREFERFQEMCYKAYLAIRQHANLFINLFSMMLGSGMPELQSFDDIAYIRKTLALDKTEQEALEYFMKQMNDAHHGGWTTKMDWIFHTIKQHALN

For `NCCCC[C@H](NC(=O)N[C@@H](CCC(=O)O)C(=O)O)C(=O)O`, the IC50 (as a rule, the concentration needed to halve the response being measured) in the data set with LNCaP was greater than 100 µM.

`COc1ncc(-c2cc(OCCCC(=O)NC[C@H]3CC[C@@H](C(=O)N[C@@H](Cc4ccc5ccccc5c4)C(=O)NCCCC[C@H](NC(=O)N[C@@H](CCC(=O)O)C(=O)O)C(=O)O)CC3)c3ncnc(C)c3c2)cc1NS(=O)(=O)c1ccc(F)cc1F`: the Activity entry was “Non-toxic” in data set [1], “Dose-dependent-effect” in the data set with CWR22R [2], “Dose-dependent-effect” with CWR22R [4] and “Non-toxic” in [12]. In addition, in the data set with CWR22R [3], the inhibition in vivo at 20 mg/kg is 53%. The inhibition result with 22Rv1 [5], with 22Rv1 [7] and in the data set with 22Rv1 [11] was “Dose-dependent-effect” each time. Also, the half-maximal inhibitory concentration (IC50) in data set [6] is 0.0004 µM; in the data set with PC-3, 57.8 µM; with LNCaP, 1.08 µM; in the data set with CWR22R [9], 9.68 µM. Besides, the “Ratio IC50” value in data set [8] was determined as 54; in data set [10], 6.
